Our source for the inhibition and inhibition in vivo values is ChEMBL document CHEMBL1122557, “Antiallergic agents. 3. N-(1H-tetrazol-5-yl)-2-pyridinecarboxamides” (1984).

SMILES strings stand for the structures. Calls of active or inactive are those of the source. The calls are words filed in the database; no cut-off is given here.

The first assay deals with Rattus norvegicus. Kind of assay: Inhibition of passive cutaneous anaphylaxis following 10 mg/kg p.o. administration; Inactive. As to conditions: at 10 mg/kg. It is filed as functional, organism-based. Details: dose 10 mg/kg. In a few lines: (§1)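 Rat passive cutaneous anaphylaxis model, with test agents given by the oral route.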
Take `O=C(O)c1cccc(/C=C/c2ccccc2)n1`: the inhibition result is “inactive”.
Consider `CCOC(=O)C(=O)Nc1cccc(/C=C/c2ccccc2)n1`, for which the inhibition result was “inactive”.
On the same count and under the same terms, next, `O=C(O)C(=O)Nc1cccc(/C=C/c2ccccc2)n1`: “inactive”.
The same measure, in the same setting: the same measure for `C(=C\c1cccc(-c2nn[nH]n2)n1)/c1ccccc1`: “inactive”.

The next assay has as its system Rattus norvegicus. Kind of assay: Inhibition of passive cutaneous anaphylaxis following 10 mg/kg p.o. administration. It is filed as functional. As to conditions: route oral. In short, it runs like this: as §1
Turning to `O=C(Nc1nn[nH]n1)c1cc([N+](=O)[O-])ccn1`, the inhibition in vivo – broadly, the percentage by which the read-out fell short of the control – at 10 mg/kg is 38%.
Still for that read-out and setting: next, `CCCCOc1cccc(C(=O)Nc2nn[nH]n2)n1`: 8%.
On the same count and under the same terms, next, `CCCCc1cccc(C(=O)Nc2nn[nH]n2)n1`: 18%; `O=C(Nc1nn[nH]n1)c1cccc(Cl)n1`: 13%.
The same measure, in the same setting: the same measure for `O=C(Nc1nn[nH]n1)c1cc(Cl)ccn1`: 100%; for `Cc1cccnc1C(=O)Nc1nn[nH]n1`: 69%.
In turn, `O=C(Nc1nn[nH]n1)c1cccc(Oc2ccccc2)n1` registered an inhibition in vivo at 10 mg/kg of 0%.
Compound `Cc1ccc(C(=O)Nc2nn[nH]n2)nc1C` yielded an inhibition in vivo at 10 mg/kg of 42%.
On the same count and under the same terms, the same measure for `COc1cccnc1C(=O)Nc1nn[nH]n1`: 0%; for `O=C(Nc1nn[nH]n1)c1ccccn1`: 35%; for `COc1ccnc(C(=O)Nc2nn[nH]n2)c1`: 88%.
In turn, `O=C(Nc1nn[nH]n1)c1cccc(Br)n1` gave an inhibition in vivo at 10 mg/kg of 48%.
For the compound `Cc1ccc(C(=O)Nc2nn[nH]n2)nc1`, the inhibition in vivo at 10 mg/kg was determined as 42%.
`Cc1cc([N+](=O)[O-])cc(C(=O)Nc2nn[nH]n2)n1` registered an inhibition in vivo at 10 mg/kg of 6%.
On to `Cc1cc(Cl)cc(C(=O)Nc2nn[nH]n2)n1`, for which testing at 10 mg/kg gave an inhibition in vivo of 100%.
Same read-out and setting: the same measure for `CCCCc1ccnc(C(=O)Nc2nn[nH]n2)c1`: 54%; for `COc1cc(C)nc(C(=O)Nc2nn[nH]n2)c1`: 20%.
Still for that read-out and setting: the same measure for `O=C(Nc1nn[nH]n1)c1cc(Br)ccn1`: 100%; for `COc1cccc(C(=O)Nc2nn[nH]n2)n1`: 58%; for `CCCc1cccc(C(=O)Nc2nn[nH]n2)n1`: 38%.
The compound `O=C(Nc1nn[nH]n1)c1cccnc1` registered an inhibition in vivo at 10 mg/kg of 3%.
The same measure, in the same setting: next, `O=C(Nc1nn[nH]n1)c1cccc(CCc2ccccc2)n1`: 45%; `O=C(Nc1nn[nH]n1)c1ncccc1Cl`: 22%.
For `CSc1ccc(C(=O)Nc2nn[nH]n2)nc1`, at 10 mg/kg the inhibition in vivo was 29%.

For a further assay, the system named is Rattus norvegicus. Kind of assay: Inhibition of passive cutaneous anaphylaxis following 3 mg/kg p.o. administration. It is filed as functional. As to conditions: route oral. In short, it runs like this:
as §1
`Cc1ccnc(C(=O)Nc2nn[nH]n2)c1` had an inhibition in vivo at 3 mg/kg of 42%.
Still for that read-out and setting: the same measure for `CCCCOc1cccc(C(=O)Nc2nn[nH]n2)n1`: 18%; for `O=C(Nc1nn[nH]n1)c1cccc(Cl)n1`: 18%.
Still for that read-out and setting: the same measure for `O=C(Nc1nn[nH]n1)c1cc(Cl)ccn1`: 72%; for `Cc1ccc(C)c(C(=O)Nc2nn[nH]n2)n1`: 65%.
On the same count and under the same terms, the same measure for `O=C(Nc1nn[nH]n1)c1ccccn1`: 29%; for `O=C(Nc1nn[nH]n1)c1cccc(Br)n1`: 38%.
Consider `CCc1ccnc(C(=O)Nc2nn[nH]n2)c1`, for which 3 mg/kg produced 29% inhibition in vivo.
`Cc1cc(C)nc(C(=O)Nc2nn[nH]n2)c1`: the inhibition in vivo at 3 mg/kg is 44%.
As for `O=C(Nc1nn[nH]n1)c1cccc(/C=C/c2ccccc2)n1`, 3 mg/kg produced 73% inhibition in vivo.
Same read-out and setting: the same measure for `CCCCc1ccnc(C(=O)Nc2nn[nH]n2)c1`: 33%.
In turn, `CNc1ccc(-c2cc(C)cc(C(=O)Nc3nn[nH]n3)n2)cc1` had an inhibition in vivo at 3 mg/kg of 89%.
In turn, `CC(C)c1ccnc(C(=O)Nc2nn[nH]n2)c1` registered an inhibition in vivo at 3 mg/kg of 34%.
In turn, `O=C(Nc1nn[nH]n1)c1cc(Br)ccn1` registered an inhibition in vivo at 3 mg/kg of 34%.
Same read-out and setting: next, `COc1cccc(C(=O)Nc2nn[nH]n2)n1`: 36%; `O=C(Nc1nn[nH]n1)c1cccnc1`: 4%.
In the case of `Cc1cccc(C(=O)Nc2nn[nH]n2)n1`, the inhibition in vivo at 3 mg/kg amounted to 46%.

The subject of a further assay is Rattus norvegicus. Kind of assay: Inhibition of passive cutaneous anaphylaxis following 30 mg/kg p.o. administration. It is filed as functional. As to conditions: route oral. In a few lines: as §1
The compound `O=C(Nc1nn[nH]n1)c1ccccn1` registered an inhibition in vivo at 30 mg/kg of 100%.
The same measure, in the same setting: the same measure for `O=C(Nc1nn[nH]n1)c1cccnc1`: 18%; for `O=C(Nc1nn[nH]n1)c1ccncc1`: 57%.

The test system of another assay is Rattus norvegicus. Kind of assay: Inhibition of passive cutaneous anaphylaxis following 1 mg/kg p.o. administration. As to conditions: route oral. It is filed as functional. In a few lines:
as §1
In the case of `Cc1ccnc(C(=O)Nc2nn[nH]n2)c1`, at 1 mg/kg the inhibition in vivo was 28%.
Still for that read-out and setting: the same measure for `O=C(Nc1nn[nH]n1)c1cc(Cl)ccn1`: 38%.
The same measure, in the same setting: the same measure for `Cc1ccc(C)c(C(=O)Nc2nn[nH]n2)n1`: 37%; for `O=C(Nc1nn[nH]n1)c1ccccn1`: 0%.
With `CCc1ccnc(C(=O)Nc2nn[nH]n2)c1`, at 1 mg/kg the inhibition in vivo was 32%.
Same read-out and setting: next, `Cc1cc(Cl)cc(C(=O)Nc2nn[nH]n2)n1`: 66%; `O=C(Nc1nn[nH]n1)c1cccc(/C=C/c2ccccc2)n1`: 53%.
Still for that read-out and setting: the same measure for `CC(C)c1ccnc(C(=O)Nc2nn[nH]n2)c1`: 36%; for `O=C(Nc1nn[nH]n1)c1cc(Br)ccn1`: 9%; for `Cc1cccc(C(=O)Nc2nn[nH]n2)n1`: 40%.

A further assay deals with Rattus norvegicus. Kind of assay: Inhibition of passive cutaneous anaphylaxis following 3 mg/kg p.o. (5 min pretreatment) administration. It is filed as functional. As to conditions: route oral. In short, it runs like this:
as §1
As for `Cc1ccnc(C(=O)Nc2nn[nH]n2)c1`, the inhibition in vivo at 3 mg/kg turned out to be 51%.
Still for that read-out and setting: next, `O=C(Nc1nn[nH]n1)c1cc(Cl)ccn1`: 71%; `Cc1ccc(C)c(C(=O)Nc2nn[nH]n2)n1`: 72%; `CCc1ccnc(C(=O)Nc2nn[nH]n2)c1`: 54%.
On to `Cc1cc(C)nc(C(=O)Nc2nn[nH]n2)c1`, for which the inhibition in vivo at 3 mg/kg stood at 37%.
The same measure, in the same setting: the same measure for `Cc1cc(Cl)cc(C(=O)Nc2nn[nH]n2)n1`: 85%; for `O=C(Nc1nn[nH]n1)c1cccc(/C=C/c2ccccc2)n1`: 75%; for `Cc1cccc(C(=O)Nc2nn[nH]n2)n1`: 73%.
